Here are results for four molecules from publication PMC5903019 (International Journal of Pharmaceutical Investigation, 2017).

For series [1] the following is noted: cited from earlier work.
The conditions of series [2]: cited from earlier work. The source holds these as a separate data set.
Series [3] concerns tubulin polymerization. Particulars: cited from earlier work.
A short description of series [4]: Solubility screening of EAPB0503 in oils. The format is physicochemical. An outline of the steps:
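5 mg of test compound was added to 1 g of pharmaceutical-grade oil ([…], castor, olive, soybean or sesame). Samples were magnetically stirred for 24 h at 20°C and then checked for complete solubilization.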

Series [5] in a line: Thermogravimetric analysis. The format is physicochemical. An outline of the steps:
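Thermogravimetric analysis of a 5.0 ± 0.5 mg sample in a ceramic pan under nitrogen at 2 bars. The sample was heated from 20°C to 350°C at 10°C/min to obtain the degradation temperature.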

The test system of series [6] is A375 cell line. Particulars: cited from earlier work.
The conditions of series [7]: rats, i.p.; cited from earlier work.
Series [8] in a line: Saturation solubility of EAPB0503 in solvents by HPLC. The series is classed as physicochemical. As to conditions: for solubility: thermodynamic from solid. An outline of the steps: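 Solvents, including purified water, were saturated with solid test compound and centrifuged at 5000 g for 5 min. The supernatant was quantified by HPLC on a C8 column using acetonitrile/2 mM ammonium formate pH 3 at 0.6 mL/min with a 12 min run. The column was held at 20°C and detection was by UV. Calibration used DMSO standards from 50–1000 μg/mL.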

Each structure is given as a SMILES string. In brackets after ≈: the same amount, converted by molar mass. Like-named read-outs stand apart in the source and are kept apart here.

Consider `COc1cc([C@@H]2c3cc4c(cc3[C@@H](O[C@@H]3O[C@@H]5CO[C@@H](C)O[C@H]5[C@H](O)[C@H]3O)[C@H]3COC(=O)[C@H]23)OCO4)cc(OC)c1O` [etoposide], for which, in series [1] (formulated in LNC), the “Drug efficiency (encapsulation) in LNC” value is 56.7 ± 21.3% and the “Drug loading in LNC” value is listed as 6.5 ± 3.0 mg/g. The Water solubility in series [2] is listed as 0.978 mg/mL.
Consider `CNc1nc2ccccc2n2c(-c3cccc(OC)c3)cnc12` [EAPB0503, 1-[3-methoxyphenyl]-N-methylimidazo [1,2-a] quinoxalin-4-amine], for which the “Inhibition of the tubulin polymerization” value in series [3] is on record as “potent inhibition”. In addition, the “Solubility in Labrafac WL 139” value in series [4] (Labrafac WL 139) is “higher than 12 mg/g”. Moreover, in series [4] (Labrafac WL 1349 (semi-synthetic oil), oil or lipid, thermodynamic from solid), the solubility – broadly, the dissolved amount per volume that the medium holds – at 24 h was 12 mg/mL (≈ 39.4 mM). Moreover, in series [4] (castor, olive, soybean and sesame oils), the “Concentration obtainable in vegetable oils” value is not above 1000 µg/mL. Moreover, the “Solubilization in vegetable oils” value in series [4] (castor, olive, soybean and sesame oils, 5 mg/mL, room temperature) is recorded as “not complete”. Also, the “Degradation temperature (TGA)” value in series [5] is 347 °C. In addition, the “Degradation temperature onset (TGA)” value in series [5] (onset) was determined as 210 °C. Also, the IC50 – broadly, the concentration that gives 50% inhibition – in series [6] (A375 cell line growth) was 200 nM. Moreover, the “Fold increase activity compared to EAPB0203” value in series [6] (in vitro activity, human melanoma cell lines) is 9. In series [7], the “Bioavailability after intraperitoneal administration” value is reported as 35%. For the same molecule, in series [8] (Purified water), the “Maximum concentration (solubility)” value is listed as less than 0.1 mg/mL. In addition, the solubility in series [8] (dimethyl sulfoxide, organic solvent or mixture) was 16.6 mg/mL (≈ 54.5 mM); in series [8] (dimethylacetamide, organic solvent or mixture) it was 24.8 mg/mL (≈ 81.5 mM); in series [8] (phosphate buffered saline, aqueous buffer) it was less than 0.1 mg/mL; in series [8] (purified water, water), less than 0.1 mg/mL.
For the molecule `CC(=O)O[C@H]1C(=O)[C@@]2(C)[C@H]([C@H](OC(=O)c3ccccc3)[C@]3(O)C[C@H](OC(=O)[C@H](O)[C@@H](NC(=O)c4ccccc4)c4ccccc4)C(C)=C1C3(C)C)[C@]1(OC(C)=O)CO[C@@H]1C[C@@H]2O` [paclitaxel], in series [1] (encapsulated in LNC), the “Drug loading in LNC” value is listed as 4 mg/mL.
As to `CC(=O)O[C@@]12CO[C@@H]1C[C@H](O)[C@@]1(C)C(=O)[C@H](O)C3=C(C)[C@@H](OC(=O)[C@H](O)[C@@H](NC(=O)OC(C)(C)C)c4ccccc4)C[C@@](O)([C@@H](OC(=O)c4ccccc4)[C@H]21)C3(C)C` [docetaxel], in series [1] (encapsulated in LNC), the “Drug loading in LNC” value was 2 mg/mL.
